Results on two molecules are retold here after ChEMBL document CHEMBL2384977, “Synthesis and biological evaluation of novel styryl benzimidazole derivatives as probes for imaging of neurofibrillary tangles in Alzheimer's disease” (Bioorg Med Chem, 2013).

The species named for series [1] is Homo sapiens. As to the kind of experiment: Selectivity ratio of Kd(app) for amyloid beta (1 to 42) (unknown origin) aggregates to Kd(app) for recombinant human tau (441 amino acid residues) aggregates. The method, boiled down: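 Human 441-aa tau, expressed in E. coli, was aggregated at 1 mg/mL (MES pH 6.8, 0.1 mg/mL heparin, 37 °C, 3 days, shaking). Aβ1–42 was aggregated at 0.25 mg/mL (PBS pH 7.4, 37 °C, 42 h). Aggregates were incubated 30 min at room temperature with ligand, and fluorescence read at ex 440 nm, em 510 nm (tau) or 480 nm (Aβ). Apparent Kd came from saturation curves over six independent experiments, and the ratio is Kd(Aβ)/Kd(tau).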

Series [2] concerns the target Amyloid-beta precursor protein (Homo sapiens, UniProt P05067). As to the kind of experiment: Binding affinity to amyloid beta (1 to 42) (unknown origin) aggregates assessed as apparent dissociation constant after 30 mins by fluorescence spectroscopic analysis. Particulars: read-out: Kd(app). The method, boiled down: (§1)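 Tau: human 441-aa tau expressed in E. coli, aggregated at 1 mg/mL in MES buffer pH 6.8 with 0.1 mg/mL heparin, 37 °C for 3 days with shaking. Abeta1-42 aggregated at 0.25 mg/mL in PBS pH 7.4, 37 °C for 42 h with shaking. Aggregates at final 10 µg/mL were incubated with ligand (final 0.02–10 µM) for 30 min at room temperature. Apparent Kd was taken from fluorescence saturation curves at ex 440 nm, em 510 nm (tau) or em 480 nm (Abeta). Mean ± SEM of six independent experiments.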

Series [3] deals with Microtubule-associated protein tau (Homo sapiens, UniProt P10636). The series is described as follows: Binding affinity to recombinant human tau (441 amino acid residues) aggregates expressed in Escherichia coli assessed as apparent dissociation constant after 30 mins by fluorescence spectroscopic analysis. Conditions: read-out: Kd(app). Put shortly: as §1
The test system of series [4] is Brain. As to the kind of experiment: Ratio of drug level in ddY mouse brain at 13.2 to 20.6 kBq, iv measured at 2 mins to drug level in ddY mouse brain at 13.2 to 20.6 kBq, iv measured at 60 mins. Type of series: ADME, organism-based. Particulars: in vivo. The method, boiled down: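 Tail-vein injection of the 125I tracer (13.2–20.6 kBq, saline with ethanol) into male 5-week-old ddY mice. The ratio is brain uptake (%ID/g) at 2 min divided by brain uptake at 60 min, from groups of 5 animals.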

Sequence of Microtubule-associated protein tau (P10636 whole entry): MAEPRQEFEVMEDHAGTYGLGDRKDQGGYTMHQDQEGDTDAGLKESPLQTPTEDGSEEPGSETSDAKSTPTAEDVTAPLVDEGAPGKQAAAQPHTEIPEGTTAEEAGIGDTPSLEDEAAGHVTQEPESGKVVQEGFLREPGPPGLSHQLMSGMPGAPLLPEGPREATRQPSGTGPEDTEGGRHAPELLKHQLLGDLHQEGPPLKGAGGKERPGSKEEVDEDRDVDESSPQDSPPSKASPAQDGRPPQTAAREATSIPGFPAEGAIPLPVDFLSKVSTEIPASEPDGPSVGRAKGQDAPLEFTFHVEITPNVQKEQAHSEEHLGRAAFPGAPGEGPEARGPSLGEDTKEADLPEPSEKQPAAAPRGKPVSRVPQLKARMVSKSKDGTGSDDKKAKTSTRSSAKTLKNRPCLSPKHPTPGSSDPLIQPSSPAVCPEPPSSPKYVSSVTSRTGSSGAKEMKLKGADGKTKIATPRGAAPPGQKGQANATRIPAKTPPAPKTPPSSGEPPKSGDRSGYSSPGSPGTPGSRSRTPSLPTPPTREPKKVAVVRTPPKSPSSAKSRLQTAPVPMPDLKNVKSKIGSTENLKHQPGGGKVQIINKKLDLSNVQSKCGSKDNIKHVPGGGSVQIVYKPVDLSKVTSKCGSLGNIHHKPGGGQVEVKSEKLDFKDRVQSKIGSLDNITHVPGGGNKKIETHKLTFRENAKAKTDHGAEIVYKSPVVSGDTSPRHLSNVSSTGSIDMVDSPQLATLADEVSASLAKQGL
Sequence of Amyloid-beta precursor protein (P05067 whole entry): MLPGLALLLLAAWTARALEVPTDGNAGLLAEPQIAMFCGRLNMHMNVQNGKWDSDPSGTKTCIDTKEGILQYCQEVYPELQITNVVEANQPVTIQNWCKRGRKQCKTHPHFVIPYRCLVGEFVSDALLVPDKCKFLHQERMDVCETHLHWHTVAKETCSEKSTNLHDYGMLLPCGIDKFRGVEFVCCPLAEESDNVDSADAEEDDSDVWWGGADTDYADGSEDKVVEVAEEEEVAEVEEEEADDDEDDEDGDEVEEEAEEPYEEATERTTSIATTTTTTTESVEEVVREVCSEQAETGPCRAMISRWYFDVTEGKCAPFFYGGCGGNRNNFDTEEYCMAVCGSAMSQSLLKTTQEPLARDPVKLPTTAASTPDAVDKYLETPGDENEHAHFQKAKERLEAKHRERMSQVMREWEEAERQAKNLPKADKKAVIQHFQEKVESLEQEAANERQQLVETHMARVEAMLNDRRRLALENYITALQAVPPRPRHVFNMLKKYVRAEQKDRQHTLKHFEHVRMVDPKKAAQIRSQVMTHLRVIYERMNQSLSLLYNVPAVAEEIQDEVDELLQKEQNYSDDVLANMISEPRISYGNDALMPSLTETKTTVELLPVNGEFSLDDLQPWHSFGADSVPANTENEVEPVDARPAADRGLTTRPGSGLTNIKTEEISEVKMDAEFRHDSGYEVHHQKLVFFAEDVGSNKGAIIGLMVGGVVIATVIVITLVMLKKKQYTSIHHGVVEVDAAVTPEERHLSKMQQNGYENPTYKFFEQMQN

For `CNc1ccc(/C=C/c2nc3ccc(I)cc3[nH]2)cc1`, the Selectivity ratio in series [1] stood at 0.93. The Kd in series [2] was found to be 420 nM; in series [3], 450 nM.

Turning to `CNc1ccc(/N=N/c2nc3ccc([125I])cc3s2)cc1`, the Ratio in series [4] was 0.33.
